The values below come from publication PMC9186316 (Toxicological Sciences, 2019).

In one data set the test system is uterus weight response. Set-up: species or system rat. As to conditions: predicted and in vivo BMDL50 to BMDU50, rats. The method, boiled down:
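Generic rat PBK models used for reverse dosimetry of MCF-7 proliferation and YES concentration-response data. In vitro concentrations corrected for unbound fraction (RED in assay medium and rat serum; 10% FBS medium taken as half the 5% FBS fub), then converted to blood concentrations and dose levels. Literature uterotrophic data: absolute uterus weight increase, not body-weight normalised. BMR 50% over control; BMD50 with 95% BMDL50–BMDU50.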

The format of data set [1] is in vitro ADME. Conditions: bovine; for recovery: in vitro MCF-7 proliferation assay medium containing 5% FBS; for fraction unbound: in vitro proliferation assay medium with 5% FBS.
The nature of data set [2]: Rapid equilibrium dialysis, fraction unbound in rat serum. The format is in vitro ADME. Conditions: for recovery: rat serum; for fraction unbound: serum.
A short description of data set [3]: Generic PBK model evaluation: predicted versus reported Cmax in rat blood. Conditions: oral administration, rats. The method, boiled down: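 The generic PBK model predicted parent-compound blood concentration–time curves after single oral dosing in rats, using partition coefficients calculated from log Pow and hepatic clearance from rat liver S9. Doses matched those of the published in vivo kinetic studies. Predicted Cmax was compared with literature blood data, and the difference was expressed as a fold value.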

The nature of data set [4]: Hepatic clearance by substrate depletion in rat liver S9. The format is in vitro ADME. Conditions: Sprague-Dawley, liver S9, pH 7.4. The method, boiled down:
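Rat liver S9 (pooled, male or female Sprague-Dawley, 0.5 mg/ml) was incubated with 3 µM substrate (added from a 100-fold DMSO stock). Sampling ran 0–90 min against cofactor-free controls, with UPLC quantification. CLint came from the linear part of ln(Ccompound/Ccontrol) versus time. Triplicates, 3 independent studies.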

The structures appear in SMILES notation. Where two headings read alike, the source gives them in different places.

As to `CC(C)(c1ccc(O)cc1)c1ccc(O)cc1` [BPA, bisphenol A], the “Potency comparison from BMD50 values (Figure 8)” value (shortened to “Potency comparison”) in the data set with uterus weight response is “least potent”.
In data set [1], `O=c1oc2cc(O)ccc2c2oc3cc(O)ccc3c12` [COU, coumestrol] displayed a recovery of 79% and an unbound share (fraction unbound) of 0.69 ± 0.034. In data set [2], this compound came in with a recovery of 82% and a fraction unbound of 0.35 ± 0.07. Also, the “Difference in Cmax between the model predictions and the in vivo kinetic data” value in data set [3] is reported as 2.2 fold.
Consider `CC/C(=C(/CC)c1ccc(O)cc1)c1ccc(O)cc1` [DES, Diethylstilbestrol], for which, in data set [1], the recovery was found to be 79% and the unbound share (fraction unbound) stood at 0.74 ± 0.02. In data set [2], this compound returned a recovery of 77% and a fraction unbound of 0.48 ± 0.08. Further, the “Potency comparison” value in the data set with uterus weight response is recorded as “most potent”.
For `C[C@]12CC[C@@H]3c4ccc(O)cc4CC[C@H]3[C@@H]1CC[C@@H]2O` [E2, 17β-estradiol], the “Potency comparison” value in the data set on uterus weight response is given as “most potent”.
Take `C#C[C@]1(O)CC[C@H]2[C@@H]3CCc4cc(O)ccc4[C@H]3CC[C@@]21C` [EE2, 17α-ethinylestradiol]: in data set [1], the recovery came to 86% and the fraction unbound came out at 0.72 ± 0.18. In data set [2], this compound came in with a recovery of 80% and a fraction unbound of 0.46 ± 0.03. Also, in the data set with uterus weight response, the “Potency comparison” value is on record as “most potent”.
In the case of `O=c1c(-c2ccc(O)cc2)coc2cc(O)cc(O)c12` [GEN, genistein], the recovery is 88% in data set [1] and 83% in data set [2]. In addition, the fraction unbound in data set [1] stood at 0.8 ± 0.04; in data set [2] it was 0.07 ± 0.02.
With `COc1ccc(C(c2ccc(OC)cc2)C(Cl)(Cl)Cl)cc1` [MXC, methoxychlor], the figures for the recovery in data set [1] and in data set [2] were 77% and 76%, respectively. In addition, the results for the fraction unbound in data set [1] and in data set [2] were 0.73 ± 0.29 and 0.27 ± 0.04, respectively. Moreover, the microsomal CLint at 3 µM was 313 ± 5 µL/min/mg in data set [4] (female) and 448 ± 8 µL/min/mg in data set [4] (male).
